# Hits are enriched below; roughly 4.8% of the tested compounds scored in any of these assays.
# Efflux pump mplx – inhibitors of Candida antifungal efflux pumps expressed in yeast. AID 485275. inhibition, % at 10 µM. 0.44% of 330,000 active. S. cerevisiae Candida pump triplex, Nile Red efflux;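 active = plate passing quality check with inhibition over a set limit, or well fluorescence over plate mean plus 4 SD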;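 note: Nile Red retained in pooled yeast measured as flow cytometry median fluorescence; 0% = buffer negative control and 100% = Enniatin B positive control; higher means more Nile Red kept so more efflux inhibition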
# Beta cell apopt – beta cell apoptosis inhibition; protection from apoptosis, % (test concentration not listed); INS-1E cytokine-induced death, ATP luminescence, 48 h; percent of positive-control rescue, neutral wells zero; 0.8% of 300,000 active; AID 435005;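 active = Every replicate reaches about 75%, or at least half do and their mean reaches it too, limit read from the data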;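 note: 0% = cytokine-treated negative control wells and 100% = positive control rescue; higher means more ATP so stronger rescue from cytokine killing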
# WT yeast gro inh – growth inhibition of WT yeast, mitochondrial fusion screen. inhibition, % at 10 µM. 2.1% of 190,000 active. mitochondrial fusion phenotypic screen, WT strain. AID 1362; in the data active = inhibition above about 58%; tested in S. cerevisiae
# Mot1-301 SUMO – SUMOylation pathway inhibition by Mot1-301 growth rescue. S. cerevisiae Mot1-301 growth rescue, ATP luminescence, 38.5C; percent above DMSO median, 100 means doubled. growth rescue, % at 18.8 µM. 1% of 320,000 active;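 active = every valid replicate shows activation above 250% relative to neutral control wells; inactive = the rest, any valid replicate at or below 250%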;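 note: OY570 slx delta 5 strain wells were the positive control but not used for scaling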
# CSC inhib – blocks cancer stem cells; 1.1% of 300,000 active; AID 2717; cancer stem cell-like cells viability, luminescence; inhibition, % at 7.5 µM; in the data active = inhibition above about 75%; tested in HMLE shEcad cells
# T cruzi repl – T. cruzi replication inhibition; 1.4% of 300,000 active; AID 1885; T. cruzi beta-gal in NIH3T3, luminescence, 90 h; inhibition, % (concentration not given with the values);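 active = mean inhibition across valid replicates above about 55%, limit read from the data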;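 note: signal also drops with host cell toxicity which is not excluded here; 0% = plate median of DMSO wells and 100% = zero luminescence signal; higher percent means less beta-gal luminescence so fewer parasites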
#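 System: NIH/3T3 fibroblasts plus reporter T. cruzi. Medium: DMEM plus 2% FBS. Probe or stimulus: 5000 reporter trypomastigotes per well. Compound: single 50 nL compound addition per well in DMSO. Incubation: co-culture of at least 90 h after 3 h attachment. Detection: GalScreen β-gal luminescence, detergent lysis, 60 min. Evaluation: parasite load inhibition, %.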
# An asterisk follows results filed as active; ? = inconclusive; . = no result shown.
SMILES,Efflux pump mplx,Beta cell apopt,WT yeast gro inh,Mot1-301 SUMO,CSC inhib,T cruzi repl
c1ccc(-c2c[n+]3c(n2-c2ccccc2)CCC3)cc1,0,25,.,21,-2,-10
Cc1csc2c(N3CCN(C(=O)c4ccc(C(C)(C)C)cc4)CC3)ncnc12,0,116*,.,-1,4,-13
Cc1ccc(-c2nn(C)c(=O)c3ccccc23)cc1S(=O)(=O)NCCN1CCOCC1,0,-2,11,-11,-10,2
O=C(c1ccco1)N1CCN(C(=O)C2CC(=O)N(c3ccc(Cl)cc3)C2)CC1 (stereo unspecified),0,1,.,11,-13,-24
O=C(O)C(Cc1ccccc1)N1C(=O)c2cccc3cccc(c23)C1=O (stereo unspecified),0,-6,-7,-8,-4,-21
O=C(CCN1CCN(c2ccccc2)CC1)c1ccc(Br)cc1,0,-9,.,-2,7,62*
Cc1cccc(N2CCN(C(=O)CCCn3c(=S)[nH]c4cc5c(cc4c3=O)OCO5)CC2)c1C,0,7,-6,448,.,57*
Cn1cc(Cl)c(C(=O)OCC(=O)c2ccccc2)n1,0,-1,.,17,15,-15
CCCN1C(=O)c2ccccc2NC1c1ccc(O)c(OCC)c1 (stereo unspecified),0,1,.,3,-18,-3
COc1cc2c(cc1OC)C(c1cc(Br)ccc1F)N(C(=O)CCl)CC2 (stereo unspecified),0,7,.,-11,42,65*
Cc1nnc(SCc2ccccc2F)n1NCc1cccs1,0,-1,-4,8,-19,2
CN(CC(=O)Nc1ccccc1Br)C(=O)CNC(=O)c1ccc(Oc2ccccc2)cc1,0,.,.,-13,0,-7
CCOc1ccccc1N(CC)C(=O)c1nn(C)c2c1CSc1ccccc1-2,0,-5,.,102,10,20
CNC(=S)N(Cc1ccc(Cl)cc1)Cc1cccs1,0,0,.,52,-2,-7
COCC1CCCCN1C(=O)c1cc(COc2ccc3ncccc3c2)on1 (stereo unspecified),0,86*,.,-7,3,-120
CN(C)CCCN(C(=O)COc1ccc(Cl)cc1)c1nc2ccc(F)cc2s1,0,-2,61*,35,-6,54
CCN(CC)CCSc1nc2ccccc2c(=S)n1-c1ccccc1,0,16,20,-7,19,64*
O=C(CN1CCSC1=NCc1ccccc1)c1ccc(Cl)cc1,0,-6,5,-10,.,0
Cc1ccc(NC(=O)CSc2nc(N)cc(=O)[nH]2)cc1S(=O)(=O)N1CCCCC1,0,-1,.,-9,1,.
O=C(c1cc2c(ccc3ccccc32)o1)N1CCCCC1,0,1,.,164,-7,15
COc1ccc(NC(=O)c2cc3n(n2)C(C(F)(F)F)CC(c2ccc4c(c2)OCO4)N3)cc1OC (stereo unspecified),0,.,68*,12,-5,.
CSc1ccc(N2C(=O)NC3(CCCCC3)C2=O)cc1,0,-6,2,7,-6,-12
CC1CC(C)CN(CC(C)(C)NS(=O)(=O)c2ccc(Cl)cc2)C1 (stereo unspecified),0,-5,10,276*,10,9
C=CCNC(N)=S,0,-8,.,-2,-13,-26
Cc1cc(C)n(-c2ccc(NC(=O)C3CCCCN3Cc3cccc4c3OCO4)cc2)n1 (stereo unspecified),.,.,.,.,.,24
SMILES,Efflux pump mplx,Beta cell apopt,WT yeast gro inh,Mot1-301 SUMO,CSC inhib,T cruzi repl
Cc1cc(C)c2sc(N(CCCN(C)C)C(=O)COc3ccc(Cl)cc3)nc2c1,0,3,89*,-26,3,44
CCN(C1CCCCC1)S(=O)(=O)c1ccc(S(=O)(=O)NCCc2ccncc2)cc1,0,14,16,-4,-3,?
CCOC(=O)c1ccccc1NC(=O)C1CC(=O)N(C(C)(C)C)C1 (stereo unspecified),0,-5,.,11,-19,8
Cc1cc(OCC(=O)Nc2nnc(C3CC3)s2)ccc1[N+](=O)[O-],0,-6,-9,-1,-7,.
COC(=O)c1cccc(NC(=S)NC(C)C)c1,0,0,-2,.,.,-4
Cc1[nH]c2ccccc2c1C1=NNC(=Nc2ccc(F)cc2)SC1,0,10,-1,185,35,7
COc1ccc(/C=C/C(=O)Nc2cc(C)nn2-c2nc3ccccc3[nH]2)cc1,0,67,3,7,14,55*
O=S(=O)(NCC(Nc1ccc(Cl)cc1)c1ccccc1)c1ccc(Cl)cc1 (stereo unspecified),0,6,74*,8,52,32
Cc1nnsc1C(=O)N1CCCC(N2CCN(c3ccc(F)cc3)CC2)C1 (stereo unspecified),-1,-6,.,18,-10,-9
O=C(N/N=C/c1cc([N+](=O)[O-])ccc1O)c1cccc2ccccc12,0,102*,.,-6,11,55*
Cc1nn(Cc2ccc(Cl)cc2Cl)c(Cl)c1/C=N/NC(=O)CNc1cccc(C(F)(F)F)c1,0,20,14,-1,26,71*
O=C(COC(=O)C1CC(=O)N(CCc2ccccc2)C1)c1ccc[nH]1 (stereo unspecified),0,-8,.,10,-11,.
Cc1ccc(-c2cc(-c3ccccc3[N+](=O)[O-])[nH]n2)c(O)c1,0,-3,31,-11,-8,-9
Cc1c(NC(=O)C(C)OC(=O)c2ccc([N+](=O)[O-])s2)c(=O)n(-c2ccccc2)n1C (stereo unspecified),0,0,-30,.,11,86*
Cc1ccccc1N1CCN(Cc2ccc(Br)o2)CC1,0,0,.,0,5,9
CN(CC(=O)Nc1cccc(F)c1)C(=O)C1(c2ccccc2)CC1,0,6,.,83,-13,.
COc1cc(/C=N/NS(=O)(=O)c2ccc(C)cc2)ccc1OCc1cccc(C(=O)O)c1,0,-4,-17,733*,.,1
O=C1C(Nc2ccccc2)=C/C(=N/S(=O)(=O)c2cccs2)c2ccccc21,0,105*,99*,-36,112*,60*
COc1ccc(O)c(/C=N/NC(=O)c2cc(=O)[nH]c3ccccc23)c1,0,32,.,2,59,1
Oc1[nH]c2ccccc2c1N=NC(=S)N1CCOCC1,0,83*,.,1,35,56*
Clc1cccc(-c2cc3nc4c(c(N5CCN(c6cnccn6)CC5)n3n2)CCCC4)c1,0,0,70*,-6,6,.
Cc1ccc(S(=O)(=O)N(CC2CO2)c2cc(Cl)ccc2Cl)cc1 (stereo unspecified),0,1,.,6,-4,13
O=S1(=O)c2ccccc2C(CCO)N1Cc1ccccc1 (stereo unspecified),0,0,.,-26,-2,-17
O=C(Nc1nc(-c2ccco2)c(-c2ccco2)s1)c1cnccn1,0,-1,.,-10,16,70*
O=C(Nc1ccc(NC(=S)NC(=O)c2ccccc2F)cc1)c1cccs1,0,6,63*,0,-1,33

# Bioassay records deposited in PubChem by several laboratories.
